From ChEMBL document CHEMBL2375359, “Synthesis and antibacterial evaluation of novel pleuromutilin derivatives” (2013)
≈ marks a conversion by molar mass, not a printed value.

The compounds below were run on Streptococcus agalactiae (assay: Antibacterial activity against Streptococcus agalactiae at 80 ug/ml after 24 hrs by Oxford cup assay). Settings: read-out: IZ.
Assay type: functional
How it was run: (§1)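 Oxford cup diffusion with clinical isolates. Inoculum made in 0.9% saline to a McFarland standard and spread evenly on nutrient agar. Compound solutions, prepared as for the agar dilution test, were added at the stated concentration to Oxford cups set equidistant on the agar surface. Inhibition zones were measured after 24 h at 37 °C.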
In the case of `C=C[C@]1(C)C[C@@H](OC(=O)CSC(C)(C)CNC(=O)c2ccc(C)cc2)[C@]2(C)[C@H](C)CC[C@]3(CCC(=O)[C@H]32)[C@@H](C)[C@@H]1O`, the zone of inhibition at 80 µg/mL is reported as 9.82 mm.

What follows are compounds tested on Streptococcus agalactiae (assay: Antibacterial activity against Streptococcus agalactiae at 160 ug/ml after 24 hrs by Oxford cup assay). Settings: read-out: IZ.
Assay type: functional
How it was run: as §1
`C=C[C@]1(C)C[C@@H](OC(=O)CSC(C)(C)CNC(=O)c2ccc(C)cc2)[C@]2(C)[C@H](C)CC[C@]3(CCC(=O)[C@H]32)[C@@H](C)[C@@H]1O` was tested, and the zone of inhibition at 160 µg/mL was 10.9 mm.

These compounds were tested on Escherichia coli (assay: Antibacterial activity against Escherichia coli at 80 ug/ml after 24 hrs by Oxford cup assay). Settings: read-out: IZ.
Assay type: functional
How it was run: as §1
In the case of `C=C[C@]1(C)C[C@@H](OC(=O)CSC(C)(C)CNC(=O)c2ccc(C)cc2)[C@]2(C)[C@H](C)CC[C@]3(CCC(=O)[C@H]32)[C@@H](C)[C@@H]1O`, the zone of inhibition at 80 µg/mL is reported as 9.8 mm.

These compounds were tested on Streptococcus agalactiae (assay: Antibacterial activity against Streptococcus agalactiae at 320 ug/ml after 24 hrs by Oxford cup assay). Settings: read-out: IZ.
Assay type: functional
How it was run: as §1
`C=C[C@]1(C)C[C@@H](OC(=O)CSC(C)(C)CNC(=O)c2ccc(C)cc2)[C@]2(C)[C@H](C)CC[C@]3(CCC(=O)[C@H]32)[C@@H](C)[C@@H]1O` was tested, and the zone of inhibition at 320 µg/mL was 12.3 mm.

The compounds below were run on Escherichia coli (assay: Antibacterial activity against Escherichia coli at 160 ug/ml after 24 hrs by Oxford cup assay). Settings: read-out: IZ.
Assay type: functional
How it was run: as §1
In the case of `C=C[C@]1(C)C[C@@H](OC(=O)CSC(C)(C)CNC(=O)c2ccc(C)cc2)[C@]2(C)[C@H](C)CC[C@]3(CCC(=O)[C@H]32)[C@@H](C)[C@@H]1O`, the zone of inhibition at 160 µg/mL is reported as 15.1 mm.

The compounds below were run on Escherichia coli (assay: Antibacterial activity against Escherichia coli at 320 ug/ml after 24 hrs by Oxford cup assay). Settings: read-out: IZ.
Assay type: functional
How it was run: as §1
Work on `C=C[C@]1(C)C[C@@H](OC(=O)CSC(C)(C)CNC(=O)c2ccc(C)cc2)[C@]2(C)[C@H](C)CC[C@]3(CCC(=O)[C@H]32)[C@@H](C)[C@@H]1O` yielded a zone of inhibition at 320 µg/mL of 16.6 mm.

What follows are compounds tested on Staphylococcus epidermidis (assay: Antibacterial activity against methicillin-resistant Staphylococcus epidermidis at 80 ug/ml after 24 hrs by Oxford cup assay). Settings: read-out: IZ.
Assay type: functional
How it was run: (§2)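 Oxford cup diffusion: clinical isolate inoculum in 0.9% saline set by McFarland standard, spread evenly on nutrient agar. Cups placed equidistant on the surface and filled with compound solutions prepared as for the agar dilution test, at several concentrations. Inhibition zone measured after 24 h at 37 °C.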
With `C=C[C@]1(C)C[C@@H](OC(=O)CSC(C)(C)CNC(=O)c2ccc(C)cc2)[C@]2(C)[C@H](C)CC[C@]3(CCC(=O)[C@H]32)[C@@H](C)[C@@H]1O` the zone of inhibition at 80 µg/mL was 10.9 mm.

What follows are compounds tested on Staphylococcus epidermidis (assay: Antibacterial activity against methicillin-resistant Staphylococcus epidermidis at 160 ug/ml after 24 hrs by Oxford cup assay). Settings: read-out: IZ.
Assay type: functional
How it was run: as §2
`C=C[C@]1(C)C[C@@H](OC(=O)CSC(C)(C)CNC(=O)c2ccc(C)cc2)[C@]2(C)[C@H](C)CC[C@]3(CCC(=O)[C@H]32)[C@@H](C)[C@@H]1O` gave a zone of inhibition at 160 µg/mL of 10.3 mm.

These compounds were tested on Staphylococcus epidermidis (assay: Antibacterial activity against methicillin-resistant Staphylococcus epidermidis at 320 ug/ml after 24 hrs by Oxford cup assay). Settings: read-out: IZ.
Assay type: functional
How it was run: as §2
For `C=C[C@]1(C)C[C@@H](OC(=O)CSC(C)(C)CNC(=O)c2ccc(C)cc2)[C@]2(C)[C@H](C)CC[C@]3(CCC(=O)[C@H]32)[C@@H](C)[C@@H]1O`, the zone of inhibition at 320 µg/mL was 12.1 mm.

The compounds below were run on Staphylococcus aureus (assay: Antibacterial activity against methicillin-resistant Staphylococcus aureus at 80 ug/ml after 24 hrs by Oxford cup assay). Settings: read-out: IZ.
Assay type: functional
How it was run: as §2
In the case of `C=C[C@]1(C)C[C@@H](OC(=O)CSC(C)(C)CNC(=O)c2ccc(C)cc2)[C@]2(C)[C@H](C)CC[C@]3(CCC(=O)[C@H]32)[C@@H](C)[C@@H]1O`, the zone of inhibition at 80 µg/mL is reported as 10.4 mm.

Each compound was assayed on Staphylococcus aureus (assay: Antibacterial activity against methicillin-resistant Staphylococcus aureus at 160 ug/ml after 24 hrs by Oxford cup assay). Settings: read-out: IZ.
Assay type: functional
How it was run: as §2
Compound `C=C[C@]1(C)C[C@@H](OC(=O)CSC(C)(C)CNC(=O)c2ccc(C)cc2)[C@]2(C)[C@H](C)CC[C@]3(CCC(=O)[C@H]32)[C@@H](C)[C@@H]1O` has a zone of inhibition at 160 µg/mL of 11.5 mm.

Each compound was assayed on Staphylococcus aureus (assay: Antibacterial activity against methicillin-resistant Staphylococcus aureus at 320 ug/ml after 24 hrs by Oxford cup assay). Settings: read-out: IZ.
Assay type: functional
How it was run: as §2
`C=C[C@]1(C)C[C@@H](OC(=O)CSC(C)(C)CNC(=O)c2ccc(C)cc2)[C@]2(C)[C@H](C)CC[C@]3(CCC(=O)[C@H]32)[C@@H](C)[C@@H]1O` showed a zone of inhibition at 320 µg/mL of 12.6 mm.

These compounds were tested on Streptococcus agalactiae (assay: Antibacterial activity against Streptococcus agalactiae after 48 hrs by agar dilution method). Settings: not given.
Assay type: functional
How it was run: (§3)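 Agar dilution per NCCLS on clinical isolates. 2-fold serial dilutions of compound (2 mL) mixed into 18 mL hot Mueller-Hinton agar. Inoculum from blood slants, adjusted to approx. 10⁵–10⁶ cfu/mL in sterile 0.90% NaCl, then spotted onto the plates. Incubated 36.5 °C, 48 h. MIC is the lowest concentration giving complete growth inhibition. Run in triplicate at pH 7.40.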
Compound `C=C[C@]1(C)C[C@@H](OC(=O)CSC(C)(C)CNC(=O)c2ccc(C)cc2)[C@]2(C)[C@H](C)CC[C@]3(CCC(=O)[C@H]32)[C@@H](C)[C@@H]1O` has an MIC of 0.5 µg/mL (≈ 0.856 µM).

These compounds were tested on Escherichia coli (assay: Antibacterial activity against Escherichia coli after 48 hrs by agar dilution method). Settings: not given.
Assay type: functional
How it was run: as §3
With `C=C[C@]1(C)C[C@@H](OC(=O)CSC(C)(C)CNC(=O)c2ccc(C)cc2)[C@]2(C)[C@H](C)CC[C@]3(CCC(=O)[C@H]32)[C@@H](C)[C@@H]1O` the MIC was 4 µg/mL (≈ 6.85 µM).

These compounds were tested on Staphylococcus epidermidis (assay: Antibacterial activity against methicillin-resistant Staphylococcus epidermidis after 48 hrs by agar dilution method). Settings: not given.
Assay type: functional
How it was run: (§4)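 Agar dilution per NCCLS: 2-fold serial dilutions incorporated into hot Mueller-Hinton agar. Clinical isolates grown from blood slants, suspended in sterile 0.90% NaCl to about 10⁵–10⁶ cfu/mL, spotted onto plates. Incubation 36.5 °C, 48 h. MIC taken as the lowest concentration giving complete growth inhibition. Run in triplicate at pH 7.40.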
Compound `C=C[C@]1(C)C[C@@H](OC(=O)CSC(C)(C)CNC(=O)c2ccc(C)cc2)[C@]2(C)[C@H](C)CC[C@]3(CCC(=O)[C@H]32)[C@@H](C)[C@@H]1O` has an MIC of 16 µg/mL (≈ 27.4 µM).

The compounds below were run on Staphylococcus aureus (assay: Antibacterial activity against methicillin-resistant Staphylococcus aureus after 48 hrs by agar dilution method). Settings: not given.
Assay type: functional
How it was run: as §4
`C=C[C@]1(C)C[C@@H](OC(=O)CSC(C)(C)CNC(=O)c2ccc(C)cc2)[C@]2(C)[C@H](C)CC[C@]3(CCC(=O)[C@H]32)[C@@H](C)[C@@H]1O` was tested, and the MIC was 0.25 µg/mL (≈ 0.428 µM).
